From ChEMBL document CHEMBL1140190, “Phenolic constituents of Amorpha fruticosa that inhibit NF-kappaB activation and related gene expression” (J Nat Prod, 2008)
The source made the active and inactive calls. The calls are words filed in the database; no cut-off is given here.

Legend:
[1] = Inhibition of LPS-induced NF-kappaB activation in mouse RAW264.7 cells by SEAP reporter gene assay; format: cell-based
In short: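 RAW264.7 cells transiently transfected with a plasmid carrying eight κB elements driving SEAP, seeded at 5 × 10^4 cells/well, 3 h at 37 °C. Compounds in DMSO (final 0.01%) plus LPS 1 µg mL-1 for 24 h. Supernatant heated 65 °C 10 min, then SEAP buffer and p-nitrophenyl phosphate, 37 °C 4 h, OD 405 nm. Means ± SD of three experiments.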

[2] = Inhibition of TNF-alpha-induced NF-kappaB activation in human HeLa cells by SEAP reporter gene assay; format: cell-based
In short: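 HeLa cells transiently transfected with an 8×κB-SEAP reporter plasmid, seeded at 5 × 10^4 cells/well, 3 h at 37 °C. Compounds in DMSO (final 0.01%) with TNF-α 10 ng mL-1 for 24 h. Supernatant heat-treated 65 °C 10 min, substrate p-nitrophenyl phosphate, 37 °C 4 h, absorbance 405 nm. Means ± SD, three experiments.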

[3] = test system: MCF7; assay: Induction of apoptosis in human MCF7 cells assessed as suppression of MMP9 by Western blot analysis; format: functional, cell-based
In short: (§1)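 MCF-7 cells plated at 70% confluence and incubated overnight at 37 °C. Pretreated 30 min with compounds in DMSO (final DMSO 0.001%), then stimulated with TNF-α (20 ng mL-1) for 24 h. Total lysates in NP-40 lysis buffer were resolved by 10% SDS-PAGE and immunoblotted with specific antibodies (1:1000, overnight, 4 °C). ECL detection with α-tubulin as loading control.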

[4] = test system: MCF7; assay: Induction of apoptosis in human MCF7 cells assessed as down regulation of cIAP2 by Western blot analysis; format: functional, cell-based; in short: as §1
[5] = test system: MCF7; assay: Inhibition of TNF-alpha-induced NF-kappaB DNA binding activity in human MCF7 cells by electrophoretic shift mobility assay; format: cell-based
In short: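 MCF-7 cells at 70% confluence preincubated 30 min with compounds (DMSO final 0.001%), then TNF-α 20 ng mL-1 for 60 min. Nuclear extracts from hypotonic swelling and high-salt extraction, bound 20 min at room temperature to a 32P end-labeled NF-κB oligonucleotide. Excess unlabeled NF-κB and AP-1 oligonucleotides served as competitors.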

[6] = test system: MCF7; assay: Induction of apoptosis in human MCF7 cells assessed as down regulation of cIAP1 by Western blot analysis; format: functional, cell-based; in short: as §1
[7] = test system: MCF7; assay: Blockade of TNF-alpha-induced COX2 induction in human MCF7 cells by Western blot analysis; format: functional, cell-based; in short: as §1
[8] = test system: MCF7; assay: Suppression of TNF-alpha-induced expression of iNOS in human MCF7 cells at 3 uM by Western blot analysis; format: functional, cell-based
In short: (§2)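 MCF-7 cells plated at 70% confluence and kept overnight at 37 °C. Compound (DMSO final 0.001%) added for 30 min, then TNF-α 20 ng mL-1 for 24 h. Total lysates run on 10% SDS-PAGE and blotted, primary antibody overnight at 4 °C, ECL detection, α-tubulin as loading control.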

[9] = test system: MCF7; assay: Suppression of TNF-alpha-induced expression of iNOS in human MCF7 cells at 10 uM by Western blot analysis; format: functional, cell-based; in short: as §2

Structure (SMILES)	IC50 [1] [nM]	IC50 [2] [nM]	Activity [3]	Activity [4]	Activity [5]	Activity [6]	Activity [7]	Activity [8]	Activity [9]
COc1cc2c(cc1OC)[C@@H]1C(=O)c3ccc4c(c3O[C@@H]1CO2)C=CC(C)(C)O4 [DEGUELIN]	1750	220							
COc1c(CC=C(C)C)c(O)cc(CCc2ccccc2)c1C(=O)O	3020	1750							
COc1cc2c(cc1OC)[C@]1(O)C(=O)c3ccc4c(c3O[C@@H]1CO2)C=CC(C)(C)O4 [TEPHROSIN]	2000	110	Active	Active	Dose-dependent effect	Active	Active	Active	Active
COc1cc2c(cc1OC)[C@]1(O)C(=O)c3c(O)cc4c(c3O[C@@H]1CO2)C=CC(C)(C)O4	4210	190							
CC(C)=CCC/C(C)=C/Cc1c(O)cc(CCc2ccccc2)c(C(=O)O)c1O	3140	1560							
COC1=CC(=O)[C@]2(C=C1OC)OC[C@H]1Oc3c(ccc4c3C=CC(C)(C)O4)C(=O)[C@H]12 [AMORPHISPIRONONE]	13900	7390							
CC1=C(O)C(=O)C=C2C1=CC=C1[C@@]2(C)CC[C@@]2(C)[C@@H]3C[C@](C)(C(=O)O)CC[C@]3(C)CC[C@]12C [CELASTROL]	300	150							

More lines, main results first:

IC50 [1] [nM]	IC50 [2] [nM]	Structure (SMILES)	Activity [3]	Activity [4]	Activity [5]	Activity [6]	Activity [7]	Activity [8]	Activity [9]
680	260	CC(C)=CCC/C(C)=C/Cc1c(O)cc(/C=C/c2ccccc2)cc1O [AMORPHASTILBOL]							
1830	1030	CC(C)=CCC/C(C)=C/Cc1c(O)ccc(C(=O)/C=C/c2ccc(O)cc2)c1O [XANTHOANGELOL]							
4170	840	COc1cc(CCc2ccccc2)c(C(=O)O)c(O)c1CC=C(C)C [AMORFRUTIN A]			Dose-dependent effect			Active	Active
7650	2120	COC1=CC(=O)[C@]2(C=C1OC)OC[C@H]1Oc3c4c(cc(O)c3C(=O)[C@H]12)OC(C)(C)C=C4	Active	Active	Dose-dependent effect	Active	Active	Active	Active
2440	1130	COc1c(C/C=C(\C)CCC=C(C)C)c(O)cc(CCc2ccccc2)c1C(=O)O							
